The text below walks through data of ChEMBL document CHEMBL1152810, “Microwave synthesis and evaluation of phenacylhomoserine lactones as anticancer compounds that minimally activate quorum sensing pathways in Pseudomonas aeruginosa” (J Med Chem, 2009).

The subject of data set [1] is NCI-H630. As to the kind of experiment: Cytotoxicity against human NCI-H630 cells after 5 days by SRB assay. The conditions noted are these: NCI-H630, 120 h. It counts as functional, cell-based. The method in brief:
(§1)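 Cells grown in phenol-red-free RPMI-1640 with 10% dialyzed FBS and no antibiotics, at 37 °C and 5% CO₂. H630-1 was kept in 1 µM 5-FU until 1 week before use. Compounds were dried from EtOH (10× final) into wells, in duplicate or quadruplicate. Seeding per well: H630 2×10³, H630-1 4×10³, PC3 2×10³. After 5 days, cells were TCA-fixed, stained with 0.4% SRB, dye dissolved in Tris, OD570 read.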

Data set [2] concerns NCI-H630. As to the kind of experiment: Cytotoxicity against 5FU-resistant human NCI-H630 cells after 5 days by SRB assay. In kind it is functional, cell-based. To be noted: NCI-H630, 120 h. The method in brief:
as §1

The subject of a further data set is PC-3. In words: Cytotoxicity against human PC3 cells after 5 days by SRB assay. To be noted: PC-3, 120 h. In kind it is functional, cell-based. The method in brief: as §1
The subject of data set [3] is Pseudomonas aeruginosa. In words: Toxicity assessed as activation of quorum sensing signalling in Pseudomonas aeruginosa MW1 carrying (lasI-,rhlI-) pUM15 containing rsa::gfp fusion gene at 33 uM by LasR-dependent green fluorescence protein reporter assay. The conditions noted are these: in vivo. It counts as organism-based.
Data set [4] relates to Pseudomonas aeruginosa. In words: Toxicity assessed as activation of quorum sensing signalling in Pseudomonas aeruginosa MW1 carrying (lasI-,rhlI-) pUM15 containing rsa::gfp fusion gene at 0.3 uM by LasR-dependent green fluorescence protein reporter assay. It counts as organism-based. To be noted: in vivo.

`O=C(CCCCCCCCCc1ccccc1)CC(=O)N[C@H]1CCOC1=O`: the IC50 came to 16 µM in the data set with NCI-H630 [1], 13 µM with NCI-H630 [2] and 4 µM in the data set with PC-3. In addition, the Activity entry in the data set with Pseudomonas aeruginosa [3] is “Non-toxic”.

As to `O=C(CCCCCCCc1ccccc1)CC(=O)N[C@H]1CCOC1=O`, the IC50 in the data set with NCI-H630 [1] was 42 µM; in the data set on NCI-H630 [2], 10 µM; with PC-3 it was 2 µM.

As to `O=C(CCCCCCCCCCCc1ccccc1)CC(=O)N[C@H]1CCOC1=O`, the IC50 in the data set on NCI-H630 [1] came to 33 µM; in the data set with NCI-H630 [2], 27 µM; in the data set on PC-3, 4 µM. Besides, the Activity entry with Pseudomonas aeruginosa [3] was “Non-toxic”.

Consider `O=C(CCCCCc1ccccc1)CC(=O)N[C@H]1CCOC1=O`, for which the IC50 in the data set with NCI-H630 [1] worked out at 44 µM; with NCI-H630 [2] it was 24 µM; in the data set with PC-3, 9 µM.

`O=C(CCCCCCc1ccccc1)CC(=O)N[C@H]1CCOC1=O`: the IC50 in the data set with NCI-H630 [1] is 65 µM; in the data set with NCI-H630 [2] it was 27 µM; with PC-3 it was 9 µM.

With `O=C(CCCCCCCCCCc1ccccc1)N[C@H]1CCOC1=O`, the IC50 amounted to 70 µM in the data set with NCI-H630 [1], 66 µM in the data set with NCI-H630 [2] and 66 µM with PC-3.

Turning to `O=C(CCCc1ccccc1)N[C@H]1CCOC1=O`, the IC50 in the data set with NCI-H630 [1], in the data set with NCI-H630 [2] and in the data set on PC-3 was above 100 µM throughout.

Regarding `O=C(CCCCCCCc1ccccc1)N[C@H]1CCOC1=O`, the IC50 in the data set with NCI-H630 [1] is above 100 µM; with NCI-H630 [2], above 100 µM; with PC-3, 85 µM.

As to `O=C(CCCCCCCCc1ccccc1)N[C@H]1CCOC1=O`, the IC50 is above 100 µM in the data set on NCI-H630 [1], above 100 µM in the data set on NCI-H630 [2] and 67 µM in the data set on PC-3.

As for `O=C(CCCCCCCCCCc1ccccc1)CC(=O)N[C@H]1CCOC1=O`, the IC50 was found to be 23 µM in the data set with NCI-H630 [1], 14 µM with NCI-H630 [2] and 2 µM with PC-3. Also, the Activity result with Pseudomonas aeruginosa [3] is “Non-toxic”.

With `O=C(CCCCc1ccccc1)CC(=O)N[C@H]1CCOC1=O`, the IC50 is above 100 µM with NCI-H630 [1], 80 µM in the data set on NCI-H630 [2] and 83 µM in the data set with PC-3.

Regarding `O=C(CC(=O)c1ccccc1)N[C@H]1CCOC1=O`, the IC50 with NCI-H630 [1], with NCI-H630 [2] and with PC-3 was above 100 µM in each case.

Consider `O=C(Cc1ccccc1)N[C@H]1CCOC1=O`, for which the IC50 in the data set with NCI-H630 [1], in the data set with NCI-H630 [2] and in the data set on PC-3 was above 100 µM throughout.

Turning to `O=C(CC(=O)N[C@H]1CCOC1=O)Cc1ccccc1`, the IC50 with NCI-H630 [1], in the data set on NCI-H630 [2] and in the data set on PC-3 was above 100 µM in each case.

For the compound `O=C(CCCCCc1ccccc1)N[C@H]1CCOC1=O`, the IC50 with NCI-H630 [1], in the data set with NCI-H630 [2] and with PC-3 was above 100 µM throughout.

Take `O=C(CCCc1ccccc1)CC(=O)N[C@H]1CCOC1=O`: the IC50 with NCI-H630 [1], with NCI-H630 [2] and with PC-3 was above 100 µM each time.

As for `O=C(CCCCCCc1ccccc1)N[C@H]1CCOC1=O`, the IC50 in the data set on NCI-H630 [1], with NCI-H630 [2] and in the data set on PC-3 was above 100 µM throughout.

With `O=C(CCCCCCCCCc1ccccc1)CC(=O)N[C@@H]1CCOC1=O`, the IC50 in the data set on NCI-H630 [1], with NCI-H630 [2] and in the data set with PC-3 was above 100 µM in each case.

Turning to `O=C(CCc1ccccc1)N[C@H]1CCOC1=O`, the IC50 in the data set on NCI-H630 [1], in the data set on NCI-H630 [2] and in the data set with PC-3 was above 100 µM in each case.

For `O=C(CCCCCCCCc1ccccc1)CC(=O)N[C@H]1CCOC1=O`, the figures for the IC50 with NCI-H630 [1], in the data set with NCI-H630 [2] and in the data set on PC-3 were 11 µM, 10 µM and 4 µM, respectively.

On to `O=C(CCCCCCCCCCCc1ccccc1)N[C@H]1CCOC1=O`, for which the IC50 with NCI-H630 [1], in the data set with NCI-H630 [2] and in the data set on PC-3 was above 100 µM in each case.

For `O=C(CCCCCCCCCc1ccccc1)N[C@H]1CCOC1=O`, the values for the IC50 in the data set with NCI-H630 [1], in the data set on NCI-H630 [2] and with PC-3 were above 100 µM, above 100 µM and 75 µM, respectively.

For the compound `O=C(CCCCc1ccccc1)N[C@H]1CCOC1=O`, the IC50 in the data set on NCI-H630 [1], with NCI-H630 [2] and in the data set with PC-3 was above 100 µM in each case.

With `O=C(CCc1ccccc1)CC(=O)N[C@H]1CCOC1=O`, the IC50 in the data set on NCI-H630 [1], in the data set on NCI-H630 [2] and in the data set with PC-3 was above 100 µM in each case.

With `CCCCCCCCCC(=O)CC(=O)N[C@H]1CCOC1=O`, the IC50 in the data set on NCI-H630 [1] was determined as 34 µM; in the data set with NCI-H630 [2], 12 µM; with PC-3 it was 5 µM. Moreover, the Activity entry with Pseudomonas aeruginosa [4] is listed as “Toxic”.
